The subject of experiment [1] is SH-SY5Y. Nature of the experiment: Cytotoxicity against human SH-SY5Y cells assessed as cell viability at 10 uM after 48 hrs by MTT assay relative to control. The conditions noted are these: for viability at 10 µM: read-out: Activity. It counts as functional. The method in brief:
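Single-concentration screen: SH-SY5Y cells given 10 µM compound for 48 h. Viability read by MTT and expressed as % of untreated control. Mean ± SEM of three replicates.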
Background: Tetrazolium dyes change colour on reduction, which living cells bring about.

Experiment [2] has as its system SH-SY5Y. The experiment is described as follows: Cell cycle arrest in human SH-SY5Y cells assessed as accumulation at G0/G1 phase at 2 times IC50 concentration after 16 hrs by FACS analysis (reference value: 49 +/- 5.5%). It counts as functional. Background: In flow cytometry, cells or beads pass a laser one at a time.
Experiment [3] has as its system SH-SY5Y. The experiment is described as follows: Cell cycle arrest in human SH-SY5Y cells assessed as accumulation at S phase at 2 times IC50 concentration after 16 hrs by FACS analysis (reference value: 36 +/- 4%). It counts as functional.
The subject of experiment [4] is SH-SY5Y. Nature of the experiment: Cell cycle arrest in human SH-SY5Y cells assessed as accumulation at G2/M phase at 2 times IC50 concentration after 16 hrs by FACS analysis (reference value: 15 +/- 4.8%). It counts as functional.
The test system of experiment [5] is SH-SY5Y. The experiment is described as follows: Cytotoxicity against human SH-SY5Y cells after 48 hrs by MTT assay. It counts as functional, cell-based. The method, boiled down:
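SH-SY5Y neuroblastoma cells treated 48 h across a dose range. Viability/proliferation read by MTT. IC50 taken from dose–response curves, mean ± SEM of at least eight determinations from two separate experiments.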

The nature of experiment [6]: Inhibition of tubulin polymerization.

Active and inactive are the calls of the source. The calls are words filed in the database; no cut-off is given here.

With `COc1ccc(-n2cc(C(=O)c3cc(OC)c(OC)c(OC)c3)nn2)cc1[N+](=O)[O-]`, the outcome with SH-SY5Y [1] was inactive.

With `COc1cccc(-n2cc(C(=O)c3cc(OC)c(OC)c(OC)c3)nn2)c1`, in the experiment with SH-SY5Y [1], the outcome was inactive.

Take `COc1ccc(-n2cc(C(=O)c3cc(OC)c(OC)c(OC)c3)nn2)c(OC)c1`: the result in the experiment on SH-SY5Y [1] was inactive.

For the compound `COc1ccc(-n2nnnc2C(=O)c2cc(OC)c(OC)c(OC)c2)cc1O`, the viability at 10 µM with SH-SY5Y [1] worked out at 51.6%. For the same compound, the Activity in the experiment with SH-SY5Y [2] is 41%; with SH-SY5Y [3] it was 30%; in the experiment on SH-SY5Y [4], 29%.

By IC50 is commonly meant the concentration needed to halve the response being measured. Read a low IC50 as greater potency. `COc1ccc(/C=C(\C)C(=O)c2cc(OC)c(OC)c(OC)c2)cc1O`: the half-maximal inhibitory concentration (IC50) stood at 0.21 nM in the experiment with SH-SY5Y [5] and 1800 nM in experiment [6].

Consider `COc1cc(C(=O)c2cn(-c3ccc4c(c3)OCO4)nn2)cc(OC)c1OC`, for which the result with SH-SY5Y [1] was inactive.

Consider `COc1cc(C(=O)c2cn(-c3ccc(OC(F)(F)F)cc3)nn2)cc(OC)c1OC`, for which the outcome with SH-SY5Y [1] was inactive.

For the compound `COc1ccc(/C=C/C(=O)c2cc(OC)c(OC)c(OC)c2)cc1O`, the IC50 is 50 nM in the experiment with SH-SY5Y [5] and 1000 nM in experiment [6]. The viability at 10 µM with SH-SY5Y [1] is 17%. The Activity stood at 23% in the experiment on SH-SY5Y [2], 48% in the experiment with SH-SY5Y [3] and 30% with SH-SY5Y [4].

`COc1ccccc1-n1cc(C(=O)c2cc(OC)c(OC)c(OC)c2)nn1`: the outcome in the experiment with SH-SY5Y [1] was inactive.

Turning to `COc1cc(C(=O)c2cn(-c3cnc4ccccc4c3)nn2)cc(OC)c1OC`, the outcome in the experiment on SH-SY5Y [1] was inactive.

As to `COc1cc(-n2cc(C(=O)c3cc(OC)c(OC)c(OC)c3)nn2)ccc1O`, the outcome in the experiment with SH-SY5Y [1] was inactive.

On to `COc1ccc(-c2[nH]nnc2C(=O)c2cc(OC)c(OC)c(OC)c2)cc1`, for which the viability at 10 µM in the experiment with SH-SY5Y [1] was more than 70%.

In the case of `COc1ccc(-n2cc(C(=O)c3cc(OC)c(OC)c(OC)c3)nn2)cc1F`, in the experiment on SH-SY5Y [1], the result was inactive.

Consider `COc1ccc(-n2cc(C(=O)c3cc(OC)c(OC)c(OC)c3)nn2)cc1O`, for which, in the experiment on SH-SY5Y [1], the outcome was inactive.

For `COc1ccc(C(=O)c2nn[nH]c2-c2cc(OC)c(OC)c(OC)c2)cc1`, in the experiment on SH-SY5Y [1], the viability at 10 µM is more than 70%.

Take `COc1cc(C(=O)c2cn(-c3ccc4ccccc4c3)nn2)cc(OC)c1OC`: the outcome in the experiment on SH-SY5Y [1] was inactive.

Regarding `COc1cc(OC)cc(-n2cc(C(=O)c3cc(OC)c(OC)c(OC)c3)nn2)c1`, the outcome in the experiment on SH-SY5Y [1] was inactive.

On to `COc1ccc(C#CC(=O)c2cc(OC)c(OC)c(OC)c2)cc1`, for which the viability at 10 µM with SH-SY5Y [1] was 27.7%. In addition, the Activity with SH-SY5Y [2] was found to be 79%; with SH-SY5Y [3], 16%; with SH-SY5Y [4], 6%.

Turning to `COc1ccc(-n2cc(C(=O)c3cc(OC)c(OC)c(OC)c3)nn2)cc1`, in the experiment on SH-SY5Y [1], the outcome was inactive.

For the compound `COc1cc(OC(F)(F)F)cc(-n2cc(C(=O)c3cc(OC)c(OC)c(OC)c3)nn2)c1`, the outcome in the experiment with SH-SY5Y [1] was inactive.

On to `COc1ccc(C(=O)C#Cc2cc(OC)c(OC)c(OC)c2)cc1`, for which, in the experiment with SH-SY5Y [1], the viability at 10 µM turned out to be 20.4%. Also, the results for the Activity with SH-SY5Y [2], with SH-SY5Y [3] and in the experiment with SH-SY5Y [4] were 76%, 18% and 8%, respectively.

For the compound `COc1ccc(-n2cc(C(=O)c3cc(OC)c(OC)c(OC)c3)nn2)cc1OC`, in the experiment with SH-SY5Y [1], the outcome was inactive.

With `COc1cc(C(=O)c2cn(-c3cccc4ccccc34)nn2)cc(OC)c1OC`, in the experiment on SH-SY5Y [1], the outcome was inactive.

Regarding `COc1cccc(-n2cc(C(=O)c3cc(OC)c(OC)c(OC)c3)nn2)c1O`, in the experiment with SH-SY5Y [1], the outcome was inactive.

Turning to `COc1cc(C(=O)c2cn(-c3cc(OC)c(OC)c(OC)c3)nn2)cc(OC)c1OC`, in the experiment on SH-SY5Y [1], the result was inactive.

These data come from ChEMBL document CHEMBL1641433, “Replacement of the double bond of antitubulin chalcones with triazoles and tetrazoles: Synthesis and biological evaluation” (Bioorg Med Chem Lett, 2011).
